# Source: PubChem
# Only some compounds are listed: those with a hit (about 6% of all), similar ones and a draw of the others.
# F-actin modifier = cytoskeleton assembly modification. inhibition, % at 2 µM. actives 0.18% (n = 91,000). HUVEC TNFa F-actin phalloidin imaging, high content;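 active = inhibition above the batch mean plus 3 SD and confirmed as a hit by visual image inspection, cut at about 30% in these data, passing the limit was not always enough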
# H69AR growth 86K = blocks growth of human H69AR lung tumor cells | H69AR lung tumor viability, ATP luminescence, 72 h; stronger effect = lower value | viability, % at 10 µM | actives 6% (n = 85,000) | AID 598;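 active = viability at or below 40%; inactive = viability above 40%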;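 also: multidrug resistant small cell line overexpressing MRP-1 efflux transporter; 100% = mean luminescence of untreated control wells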
# HUVEC prolif 384 = blocks proliferation of human endothelial cells. HUVEC proliferation, CellTiter-Glo luminescence, 72 h; stronger effect = lower value. actives 1.1% (n = 86,000). viability, % at 10 µM (by protocol);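 active = viability at or below 30%; inactive = viability above 30%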;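 also: 100% = median luminescence of DMSO-only cell control wells on each plate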
# Lung fibro prol = blocks proliferation of human lung fibroblasts; LL 47 human lung fibroblast viability, ATP luminescence; stronger effect = lower value; viability, % at 10 µM; actives 1.1% (n = 85,000); AID 719;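 active = viability at or below 50% in the single dose screen; inactive = viability above 50%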;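 also: compound exposure lasted 72 h before the ATP readout; 100% = median luminescence of untreated cell-only wells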
#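 Test system: LL 47 human lung fibroblasts / Incubation: 72 h compound exposure at 37 °C after overnight plating / Technique: luminescent ATP detection, CellTiter-Glo / Compound dosing: 0.1% DMSO in all compound wells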
# PTK2B oligo ant = Pyk2 (human) oligomerization antagonism. Q14289. actives 0.83% (n = 99,000). z-score (the deposit names both 25 µM and 10 µM). Q293 cells, Pyk2 FERM NanoBiT luminescence; stronger effect = lower value;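 active = Z-score of -3 or lower, scaled per plate to the spread of control and sample wells; inactive = z-score above -3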;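 also: negative z-score means lost luminescence so less FERM oligomerization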
# Target sequence (Q14289 whole entry, looked up): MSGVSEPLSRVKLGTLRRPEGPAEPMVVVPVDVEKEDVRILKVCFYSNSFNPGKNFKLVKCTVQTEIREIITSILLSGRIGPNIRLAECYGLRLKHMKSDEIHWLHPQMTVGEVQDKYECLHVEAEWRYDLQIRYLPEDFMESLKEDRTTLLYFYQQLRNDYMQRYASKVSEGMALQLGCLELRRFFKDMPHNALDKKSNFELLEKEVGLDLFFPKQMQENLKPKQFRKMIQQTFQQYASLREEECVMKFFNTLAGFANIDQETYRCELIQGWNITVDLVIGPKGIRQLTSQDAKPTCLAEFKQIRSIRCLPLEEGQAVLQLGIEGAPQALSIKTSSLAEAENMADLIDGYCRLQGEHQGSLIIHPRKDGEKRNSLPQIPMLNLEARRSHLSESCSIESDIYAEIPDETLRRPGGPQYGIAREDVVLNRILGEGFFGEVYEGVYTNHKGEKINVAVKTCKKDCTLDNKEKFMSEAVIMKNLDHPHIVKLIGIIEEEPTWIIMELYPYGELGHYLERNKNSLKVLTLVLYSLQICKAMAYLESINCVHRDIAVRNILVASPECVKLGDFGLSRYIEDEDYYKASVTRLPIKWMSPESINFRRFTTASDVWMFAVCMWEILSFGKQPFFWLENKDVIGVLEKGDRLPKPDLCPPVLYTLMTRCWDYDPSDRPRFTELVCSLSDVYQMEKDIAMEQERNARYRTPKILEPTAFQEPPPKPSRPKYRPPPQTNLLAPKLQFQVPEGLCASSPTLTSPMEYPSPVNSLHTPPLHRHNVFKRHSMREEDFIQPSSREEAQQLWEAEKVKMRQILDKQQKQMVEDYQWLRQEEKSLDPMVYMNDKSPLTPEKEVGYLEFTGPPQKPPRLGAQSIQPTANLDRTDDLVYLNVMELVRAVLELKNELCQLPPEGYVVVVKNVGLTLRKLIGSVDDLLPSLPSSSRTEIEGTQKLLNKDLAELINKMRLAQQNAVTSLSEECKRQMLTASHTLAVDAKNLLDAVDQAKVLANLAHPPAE
# Jurkat tox 60K = reduces viability or proliferation of Jurkat cells. Jurkat E6.1 viability, ATP luminescence, 48 h. inhibition, % at 4 µM. actives 1.2% (n = 56,000). AID 463;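 active = inhibition above the mean inhibition of all tested compounds plus 3 SD, cut at about 28% in these data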
# * hit, by the source's call; x = no result given.
SMILES,F-actin modifier,H69AR growth 86K,HUVEC prolif 384,Lung fibro prol,PTK2B oligo ant,Jurkat tox 60K
COc1ccc(C(=O)c2coc(-c3ccccc3C(=O)O)c2C(=O)O)cc1,x,x,x,x,0.63,x
Clc1ccc(-n2nnnc2Sc2ncnc3sccc23)cc1,-12,2.0*,4.6*,48*,-1.7,66*
CCSc1nc(N)c(C#N)c(-c2ccccc2Cl)c1C#N,17,37*,100,99,-3.7*,x
CC(C)(C)NC(=O)c1cccc(NC(=O)c2ccc(NC(=O)c3ccco3)cc2)c1,5,33*,82,94,-1.4,-5
Cc1cccc(C(=O)CC(=O)c2cc(Cl)ccc2O)c1,x,18*,3.3*,31*,-0.63,x
CC1CN(Cc2ccccc2Cl)CC(C)O1 (centres undefined),-6,97,98,97,-0.04,x
O=C(NC1CCCCC1)N1CCCC(c2nc(-c3cccs3)no2)C1 (centres undefined),1,90,93,93,0.44,x
CCOC(=O)CSc1nc(N)c(C#N)c(-c2ccc(OCC)cc2)c1C#N,-5,97,94,98,0.64,0
Cc1ccccc1-n1nc2c(c1NC(=O)c1cc3ccccc3oc1=O)CS(=O)(=O)C2,-16,4.2*,92,88,x,x
O=C(Nc1nc2ccc(S(=O)(=O)N3CCCC3)cc2s1)c1cccs1,5,36*,59,89,-2,5
COc1cccc(/C(O)=C2/C(=O)C(=O)N(CCCN(C)C)C2c2cccc(Cl)c2)c1 (centres undefined),x,97,90,101,x,x
N#Cc1ccc(-c2cccnc2)nc1SCC(=O)Nc1sc2c(c1C#N)CCC2,x,101,38,31*,-2,x
Cc1cc2oc3c(c(=O)c2cc1C)C(c1cccc(Br)c1)N(Cc1ccco1)C3=O (centres undefined),5,4.5*,40,54,-1.9,6
Cc1cc(C)c2c(-n3cccc3)nn(CC#N)c2n1,-19,x,x,x,-0.14,x
CC(C)(C)CC(C)(C)NC(=O)CSCC(=O)Nc1ccc2ccccc2c1,-16,68,61,109,-0.98,x
O=S1(=O)C=C(Sc2nc3ccccc3s2)c2ccccc21,x,103,12*,3.1*,x,102*
Cc1nc2ccccc2n1-c1ccccc1,18,92,107,94,0.7,6
OCCN1CCN(c2nc(-c3ccccc3)nc3c2oc2ccccc23)CC1,-11,24*,12*,20*,-1.8,11
Cn1c(=O)n(CCc2ccccc2)c(=O)c2c1nc1n2CCCN1c1ccc(F)cc1,x,69,94,94,x,0
Cc1ccc(C(=O)Nc2nc3ccc(S(C)(=O)=O)cc3s2)o1,4,29*,67,77,0.86,x
C=CCN1C(=O)/C(=C2/C(=O)N(CC(=O)O)c3ccccc32)S/C1=N/c1nccs1,-9,x,x,x,x,x
COCC(=O)Nc1ccc(C(C)C)cc1,10,102,97,97,-0.13,x
CCOc1ccccc1CN1C(=O)c2ccccc2C1C(=O)NC(C)CC (centres undefined),6,89,95,95,1.4,x
N#Cc1c(NCCN)nc(-c2ccccc2)c2c1CCCC2,-3,6.0*,89,66,-0.12,x
C=CCSc1nnc(NC(=O)c2cccc(S(=O)(=O)N3CCOCC3)c2)s1,-10,86,70,109,-1.6,9
SMILES,F-actin modifier,H69AR growth 86K,HUVEC prolif 384,Lung fibro prol,PTK2B oligo ant,Jurkat tox 60K
Cc1sc2nc3c(C(=O)N4CCN(c5ncccn5)CC4)cccn3c(=O)c2c1C,x,95,93,85,x,x
COC(=O)[C@H](CCSC)NC(=O)NCc1ccccc1F,-1,97,99,92,-0.02,x
O=C(N/C=N/OCc1ccc(Cl)cc1Cl)NOCc1c(Cl)cccc1Cl,1,11*,33,87,-0.82,x
O=C(C1CC1)N1CCN=C1SCc1ccccc1Cl,-4,93,91,107,x,6
COc1cc(-c2nc3cnccn3c2Nc2ccc(C(C)C)cc2)ccc1O,2,0.5*,3.2*,46*,-0.87,x
N#Cc1c(NCc2ccccc2)ccnc1NCc1cccnc1,38,96,85,92,-1.3,69*
CCN(CC)CCNc1nc2cc(OC)c(OC)cc2c2nc(-c3ccccc3)nn12,0,15*,11*,2.7*,0.7,x
O=C(NCc1cccs1)c1noc2c1CCCC2,x,48,96,92,0.66,68*
O=C(CSc1nc2sc3c(c2c(=O)n1Cc1ccco1)CCC3)N1CCc2ccccc21,3,29*,93,85,x,-9
CC(C)CCNC(=O)CN(Cc1cccs1)C(=O)CCC(=O)Nc1nccs1,-19,x,x,x,-0.12,x
Cc1ccc(NC(=O)N2CCCN(Cc3ccc(F)cc3)C2)cc1C,-28,28*,38,x,-1.8,11
COCCCNC(=O)c1ccc2c(=O)n(Cc3ccc4c(c3)OCO4)c(=S)[nH]c2c1,3,58,22*,113,-0.44,x
CCOC(=O)N1CCN(S(=O)(=O)c2ccc(C(=O)Nc3sc4c(c3C#N)CCC4)cc2)CC1,-32,28*,47,84,0.28,0
O=c1c2ccccc2nc2ccc(NCc3ccco3)nn12,-6,39*,85,88,0.41,13
c1ccc2nc3c(nc2c1)c1ccccc1n3CCN1CCOCC1,18,83,92,84,1,1
COCCCNC(=O)c1ccc(Cn2c(=O)[nH]c3ccccc3c2=O)cc1,x,23*,59,70,x,28
Cc1cccc(NC(=S)N2N=CCC2c2ccccc2)c1 (centres undefined),4,91,102,88,0.7,x
CCC(=O)N1CCN(CCN=Cc2c(O)n(C3CCCCC3)c(=O)n(C3CCCCC3)c2=O)CC1,x,x,x,x,x,-11
O=C(Oc1ccc(F)cc1C(=O)/C=C/c1cccs1)c1cccc([N+](=O)[O-])c1,-1,3.0*,60,64,0.35,x
O=C(c1ccco1)N(Cc1cc2ccccc2[nH]c1=O)C1CCCCC1,-13,77,105,93,-0.46,-2
Cc1ccc(OCC(=O)N2CCN(C(=O)Cc3ccccc3)CC2)cc1,71*,105,103,102,2.6,-3
Oc1ccc2ccccc2c1C1Nc2cccc3cccc(c23)N1,-2,110,84,93,-1,x
CCOc1ccc(S(=O)(=O)NCc2ccc(OC)cc2)c2cccnc12,x,98,86,107,x,x
COCCNS(=O)(=O)c1ccc(SC)cc1,-23,90,99,97,0.04,5
CC(=O)Nc1ccc2[nH]c(C)cc(=O)c2c1,8,92,92,98,-0.19,x
CCn1cc(C(=O)O)c(=O)c2cnc(N3CCN(C(=O)Nc4cccc5ccccc45)CC3)nc21,x,57,109,96,x,-4
CCN=c1scc(-c2ccco2)n1/N=C/c1ccc(O)cc1,x,40*,118,122,0.54,x
Nc1ccc(Sc2nnnn2-c2ccccc2)c(Cl)c1,-21,99,100,100,-3,6
